In ChEMBL document CHEMBL1149132, “Structure-activity study of the ORL1 antagonist Ac-Arg-D-Cha-Qaa-D-Arg-D-p-ClPhe-NH2” (J Med Chem, 2004):

Assays:
Type in all cases: cell-based
Mu-type opioid receptor = Mu-type opioid receptor (Homo sapiens, UniProt P35372); assay: Binding affinity against human Opioid receptor mu 1 (hMOR) was determined using [3H]diprenorphine in vitro transfected to COS-1 cells
Method in brief: (§1)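 Competition binding with [3H]diprenorphine on membrane homogenates of COS-1 cells transiently transfected with human MOR or human DOR. Ki given as mean ± SEM from two or more separate experiments done in duplicate.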

Nociceptin receptor = Nociceptin receptor (Homo sapiens, UniProt P41146); assay: Binding affinity against human opioid receptor like 1 (hORL) was determined using [leucyl-3H]nociceptin in vitro in CHO cells
Method in brief: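 Displacement of [leucyl-3H]nociceptin from membrane homogenates of CHO cells stably expressing recombinant human ORL1. Ki values are means ± SEM of two or more independent experiments, each in duplicate.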

[1] = target: Kappa-type opioid receptor (Homo sapiens, UniProt P41145); assay: Binding affinity against human Opioid receptor kappa 1 (hKOR) was determined using [3H]diprenorphine in vitro in CHO cells
Method in brief: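 Competition binding with [3H]diprenorphine on membrane homogenates of CHO cells stably expressing recombinant human KOR. Ki reported as mean ± SEM of two or more separate experiments, each run in duplicate.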

[2] = target: Delta-type opioid receptor (Homo sapiens, UniProt P41143); assay: Binding affinity against human opioid receptor delta 1 was determined using [3H]diprenorphine in vitro transfected to COS-1 cells; method in brief: as §1
Delta-type opioid receptor, sequence (P41143 whole entry): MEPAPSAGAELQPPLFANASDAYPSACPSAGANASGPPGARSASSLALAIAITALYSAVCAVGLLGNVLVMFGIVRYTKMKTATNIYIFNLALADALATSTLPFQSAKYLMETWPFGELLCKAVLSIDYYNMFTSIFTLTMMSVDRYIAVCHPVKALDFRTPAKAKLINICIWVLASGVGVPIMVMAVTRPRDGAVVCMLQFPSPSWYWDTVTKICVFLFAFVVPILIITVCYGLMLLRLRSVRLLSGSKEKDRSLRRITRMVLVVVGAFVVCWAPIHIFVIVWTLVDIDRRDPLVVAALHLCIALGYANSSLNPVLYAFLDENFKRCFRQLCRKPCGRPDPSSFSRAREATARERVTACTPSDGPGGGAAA

Nociceptin receptor, sequence (P41146 whole entry): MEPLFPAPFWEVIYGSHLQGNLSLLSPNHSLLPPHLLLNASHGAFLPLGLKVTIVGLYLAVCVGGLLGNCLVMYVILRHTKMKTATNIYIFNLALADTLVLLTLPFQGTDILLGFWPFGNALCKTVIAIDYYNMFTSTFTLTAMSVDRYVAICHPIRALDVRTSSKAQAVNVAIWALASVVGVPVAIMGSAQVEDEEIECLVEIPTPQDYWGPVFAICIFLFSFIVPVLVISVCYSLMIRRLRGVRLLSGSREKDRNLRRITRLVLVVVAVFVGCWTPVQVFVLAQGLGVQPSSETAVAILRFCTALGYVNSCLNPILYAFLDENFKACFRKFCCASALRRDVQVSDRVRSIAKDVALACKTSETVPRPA
Kappa-type opioid receptor, sequence (P41145 whole entry): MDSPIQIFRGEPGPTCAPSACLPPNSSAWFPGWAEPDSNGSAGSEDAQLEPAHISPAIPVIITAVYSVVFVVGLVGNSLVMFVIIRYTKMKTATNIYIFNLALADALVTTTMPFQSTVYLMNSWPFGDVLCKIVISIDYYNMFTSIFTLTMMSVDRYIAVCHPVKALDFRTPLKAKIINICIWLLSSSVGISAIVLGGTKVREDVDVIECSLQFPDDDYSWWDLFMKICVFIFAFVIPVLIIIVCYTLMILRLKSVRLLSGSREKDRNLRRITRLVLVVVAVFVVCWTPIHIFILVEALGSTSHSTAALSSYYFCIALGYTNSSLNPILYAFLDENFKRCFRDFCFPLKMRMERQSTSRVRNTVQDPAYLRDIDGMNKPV
Mu-type opioid receptor, sequence (P35372 whole entry): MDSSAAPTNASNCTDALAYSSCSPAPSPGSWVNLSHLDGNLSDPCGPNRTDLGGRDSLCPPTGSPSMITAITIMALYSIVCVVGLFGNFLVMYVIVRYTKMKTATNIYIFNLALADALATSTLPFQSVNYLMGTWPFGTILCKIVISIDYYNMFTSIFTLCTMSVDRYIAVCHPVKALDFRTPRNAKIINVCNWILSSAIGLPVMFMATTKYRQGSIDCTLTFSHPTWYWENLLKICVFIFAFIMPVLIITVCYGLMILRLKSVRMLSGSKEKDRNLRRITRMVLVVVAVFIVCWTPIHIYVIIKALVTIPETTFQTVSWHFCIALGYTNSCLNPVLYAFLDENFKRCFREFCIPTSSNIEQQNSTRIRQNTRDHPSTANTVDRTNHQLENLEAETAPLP

Row | Structure (SMILES) | Ki (Mu-type opioid receptor) [nM] | Ki (Nociceptin receptor) [nM] | Ki [1] [nM] | Ki [2] [µM]
1 | CC(=O)N[C@@H](CCCN=C(N)N)C(=O)N[C@H](CC1CCCCC1)C(=O)N[C@H]1CC[C@H]2CCC[C@@H](C(=O)N[C@H](CCCNC(N)=O)C(N)=O)N2C1=O | > 5000 | > 5000 | > 5000 | > 5
2 | CC(=O)N[C@@H](CCCNC(N)=O)C(=O)N[C@H](CC1CCCCC1)C(=O)N[C@H]1CC[C@H]2CCC[C@@H](C(=O)N[C@H](CCCN=C(N)N)C(=O)N[C@H](Cc3ccc(Cl)cc3)C(N)=O)N2C1=O | 2560 | 72 | 4270 | > 5
3 | CC(=O)N[C@@H](CCCN=C(N)N)C(=O)N[C@H](CC1CCCCC1)C(=O)N[C@H]1CC[C@H]2CCC[C@@H](C(=O)N[C@H](CCCN=C(N)N)C(=O)N[C@H](Cc3ccc(Cl)cc3)C(N)=O)N2C1=O | 90 | 27 | 105 | > 5
4 | CC(=O)N[C@@H](CCCN=C(N)N)C(=O)N[C@H](CC1CCCCC1)C(=O)N[C@H]1CC[C@@H]2SC[C@@H](C(=O)N[C@H](CCCN=C(N)N)C(=O)NC(Cc3ccc(Cl)cc3)C(N)=O)N2C1=O (stereo not given in full) | 53 | 34 | 78 | 0.222
5 | CC(=O)N[C@@H](CCCN=C(N)N)C(=O)N[C@H](CC1CCCCC1)C(=O)N[C@H]1CC[C@H]2CCC[C@@H](C(=O)N[C@H](CCCNC(N)=O)C(=O)N[C@H](Cc3ccc(Cl)cc3)C(N)=O)N2C1=O | > 5000 | > 5000 | > 5000 | > 5
